{
  "source": "paper PMC6800648",
  "about": "(Cell chemical biology, 2019)",
  "molecules": {"B1": {"name": "UNC4976 (peptide)", "peptide": "FALKS", "modifications": "N-terminal 4-(tert-butyl)benzoyl cap on Phe1; Lys4 is N6-(bicyclo[2.2.1]heptan-2-yl)-N6-methyl-L-lysine (N6-methyl-N6-norbornyl lysine); C-terminal methyl ester on Ser5"}},
  "key": {"[1]": {"target": "T1, CBX7 (Mus musculus, UniProt Q8VDS3)", "T1 sequence (Q8VDS3 2-69 limits assumed)": "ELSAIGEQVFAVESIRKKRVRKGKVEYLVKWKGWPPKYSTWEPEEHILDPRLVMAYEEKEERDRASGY", "assay": "Polycomb in-vivo Assay", "type": "cell-based"}, "[2]": {"assay": "Solubility observed in the Polycomb in-vivo Assay", "conditions": "above 30 mM in the Polycomb in-vivo Assay"}, "[3]": {"system": "120 purified Kme reader domains", "assay": "Chromatin-associated domain array", "type": "binding", "conditions": "biotinylated ligand, fluorescently tagged streptavidin visualization"}, "[4]": {"system": "canonical PRC1 complex", "assay": "Chemiprecipitation", "type": "binding, human", "conditions": "PC3 cell lysates, western blot", "how_it_was_run": "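PC3 cells in DMEM/F12 plus 10% FBS were grown to 80–90% confluency, trypsinised, PBS-washed twice, and lysed fresh or after flash freezing. Lysates were pulled down with biotinylated test compounds. Beads were boiled in Laemmli buffer at 95 °C for 3 min, with 1% input. Proteins were separated by SDS-PAGE and blotted to PVDF. Primary antibody overnight at 4°C; infrared secondaries (1:10,000).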"}, "[5]": {"target": "CBX7 chromodomain (UniProt O95931 8-62)", "assay": "fluorescence polarization"}, "[6]": {"target": "T2, CBX6 chromodomain (residues 8–65 of NP_055107) (UniProt O95503 8-65)", "T2 sequence (looked up)": "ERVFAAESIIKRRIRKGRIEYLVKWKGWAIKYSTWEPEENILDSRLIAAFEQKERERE", "assay": "ITC"}, "[7]": {"target": "T3, CBX2 chromodomain (residues 9–66 of NP_005180) (UniProt Q14781-1 9-66)", "T3 sequence (looked up)": "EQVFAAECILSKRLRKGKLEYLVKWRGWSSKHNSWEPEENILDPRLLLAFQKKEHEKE", "assay": "ITC"}, "[8]": {"target": "T4, CDYL2 chromodomain (residues 1–75 of NP_689555) (UniProt Q8N8U2 1-75)", "T4 sequence (looked up)": "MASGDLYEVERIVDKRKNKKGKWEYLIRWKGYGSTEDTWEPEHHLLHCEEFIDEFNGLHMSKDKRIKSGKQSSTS", "assay": "ITC"}},
  "note": "Numbered stars: 1 amine (or outer) side, 2 acyl side, 3 side chain; on linkers, the order of the positions; unused ones are H or OH. Square brackets hold non-standard residues; d marks the D form. Peptide text beside a SMILES is read from it. * marks the point of attachment. NH(CH2CH2O)11C2H4NHBiotinyl = O=C(CCCC[C@@H]1SC[C@@H]2NC(=O)N[C@@H]21)NCCOCCOCCOCCOCCOCCOCCOCCOCCOCCOCCOCCN*; Lys(Me,2-norbornyl) = CN(CCCC[C@H](N)C(=O)O)C1CC2CCC1C2; X10 = CN(CCCC[C@H](N[*:1])C(=O)[*:2])C1C2CC3CC(C2)CC1C3; Benzoyl(4-tBu) = CC(C)(C)c1ccc(C(=O)*)cc1; Lys(Et2) = CCN(CC)CCCC[C@H](N)C(=O)O",
  "data": [
    {"molecule": "COC(=O)[C@H](CO)NC(=O)[C@H](CCCCN(C)C1C2CC3CC(C2)CC1C3)NC(=O)[C@H](CC(C)C)NC(=O)[C@H](C)NC(=O)[C@H](Cc1ccccc1)NC(=O)c1ccc(C(C)(C)C)cc1", "note": "(stereo partly drawn) [UNC6373, methyl N^6-((1S,3S,5S,7S)-adamantan-2-yl)-N^2-(4-(tert-butyl)benzoyl)-L-phenylalanyl-L-alanyl-L-leucyl-N^6-methyl-L-lysyl-L-serinate] ({Benzoyl(4-tBu)}-FAL[X10]S-OMe)", "values": [
      {"measurement": "EC50", "setting": "[1]", "result": "1020 ± 175", "unit": "nM"},
      {"measurement": "solubility in this assay", "setting": "[2]", "result": "markedly poor solubility"}
    ]},
    {"molecule": "CCN(CC)CCCC[C@H](NC(=O)[C@H](CC(C)C)NC(=O)[C@H](C)NC(=O)[C@H](Cc1ccccc1)NC(=O)c1ccc(C(C)(C)C)cc1)C(=O)N[C@@H](CO)C(=O)NCCOCCOCCOCCOCCOCCOCCOCCOCCOCCOCCOCCNC(=O)CCCC[C@@H]1SC[C@@H]2NC(=O)N[C@@H]21", "note": "[UNC4195, 4-(tert-butyl)-N-((2S,5S,8S,11S,14S)-11-(4-(diethylamino)butyl)-14-(hydroxymethyl)-8-isobutyl-5-methyl-3,6,9,12,15,53-hexaoxo-57-((3aS,4S,6aR)-2-oxohexahydro-1H-thieno[3,4-d]imidazol-4-yl)-1-phenyl-19,22,25,28,31,34,37,40,43,46,49-undecaoxa-4,7,10,13,16,52-hexaazaheptapentacontan-2-yl)benzamide, reference compound] ({Benzoyl(4-tBu)}-FAL[Lys(Et2)]S-{NH(CH2CH2O)11C2H4NHBiotinyl})", "values": [
      {"measurement": "selectivity profile on CADOR microarray", "setting": "[3]", "result": "binding interactions were only detected for all five Polycomb CBX chromodomains and a small subset of CDY chromodomains"},
      {"measurement": "pulldown of canonical PRC1 components (CBX4, CBX7, CBX8, RING1B, BMI1)", "setting": "[4]", "result": "we detected pulldown of CBX4, CBX7, CBX8, RING1B, and BMI1"}
    ]},
    {"molecule": "CC(C)C[C@H](NC(=O)[C@H](C)NC(=O)[C@H](Cc1ccccc1)NC(=O)c1ccc(C(C)(C)C)cc1)C(=O)N[C@@H](CCCCN(C)C1CC2CCC1C2)C(=O)N[C@@H](CO)C(=O)NCCOCCOCCOCCOCCOCCOCCOCCOCCOCCOCCOCCNC(=O)CCCC[C@@H]1SC[C@@H]2NC(=O)N[C@@H]21", "note": "(stereo partly drawn) [UNC5355, N-((2S,5S,8S,11S,14S)-11-(4-(bicyclo[2.2.1]heptan-2-yl(methyl)amino)butyl)-14-(hydroxymethyl)-8-isobutyl-5-methyl-3,6,9,12,15,53-hexaoxo-57-((3aS,4S,6aR)-2-oxohexahydro-1H-thieno[3,4-d]imidazol-4-yl)-1-phenyl-19,22,25,28,31,34,37,40,43,46,49-undecaoxa-4,7,10,13,16,52-hexaazaheptapentacontan-2-yl)-4-(tert-butyl)benzamide] ({Benzoyl(4-tBu)}-FAL[Lys(Me,2-norbornyl)]S-{NH(CH2CH2O)11C2H4NHBiotinyl})", "values": [
      {"measurement": "selectivity profile on CADOR microarray", "setting": "[3]", "result": "binding interactions were only detected for all five Polycomb CBX chromodomains and a small subset of CDY chromodomains"},
      {"measurement": "pulldown of CBX2 and CBX6", "setting": "[4]", "result": "not detected"},
      {"measurement": "pulldown of canonical PRC1 components (CBX4, CBX7, CBX8, RING1B, BMI1)", "setting": "[4]", "result": "all five components previously mentioned were similarly pulled down"}
    ]},
    {"molecule": "UGGAGUUGCGUUCCA (structured_RNA)", "note": "[FAM-ANRIL-RNA (ANRIL Loop C) FP probe]", "values": [
      {"measurement": "binding signal", "setting": "[5]", "result": "4 fold affinity (alpha)"}
    ]},
    {"molecule": "B1", "values": [
      {"measurement": "fold selectivity for CBX4/7 over CBX6", "setting": "[6]", "result": 9, "unit": "fold"},
      {"measurement": "fold selectivity for CBX4/7 over CBX2", "setting": "[7]", "result": 28, "unit": "fold"},
      {"measurement": "fold selectivity for CBX4/7 over CDYL2", "setting": "[8]", "result": 8, "unit": "fold"}
    ]}
  ]
}
